How the values were obtained:
[1] = biological target: T1, Peroxisome proliferator-activated receptor gamma (Homo sapiens) (UniProt P37231); assay: Functional potency was determined in pooled human preadipocytes by measurement of PPARg aP2 gene induction; assay type: cell-based
T1 sequence (whole entry): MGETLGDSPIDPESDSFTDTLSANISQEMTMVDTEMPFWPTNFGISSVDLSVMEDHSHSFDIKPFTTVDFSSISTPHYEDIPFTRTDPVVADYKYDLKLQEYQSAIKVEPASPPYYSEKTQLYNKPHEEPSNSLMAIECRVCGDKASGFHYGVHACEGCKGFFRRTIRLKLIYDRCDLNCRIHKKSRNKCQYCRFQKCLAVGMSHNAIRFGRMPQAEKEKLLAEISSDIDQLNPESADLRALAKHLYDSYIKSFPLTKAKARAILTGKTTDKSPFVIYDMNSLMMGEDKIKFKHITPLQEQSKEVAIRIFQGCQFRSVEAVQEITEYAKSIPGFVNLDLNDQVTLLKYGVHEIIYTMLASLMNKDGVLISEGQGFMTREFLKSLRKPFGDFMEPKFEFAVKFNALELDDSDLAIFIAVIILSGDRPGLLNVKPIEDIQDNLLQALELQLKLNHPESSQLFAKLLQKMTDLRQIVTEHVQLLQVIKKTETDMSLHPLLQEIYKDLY
Procedure, shortened: (§1)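 Pooled human preadipocytes treated with compound. Induction of the aP2 gene was quantified by a branched DNA technique. EC50 values are the mean of two experiments.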

[2] = biological target: T1, Peroxisome proliferator-activated receptor gamma (Homo sapiens); assay: Agonist activity determined in peroxisome proliferator activated receptor gamma using PPAR gamma-Gal4 Luciferase cotransfection assay; assay type: functional
Procedure, shortened: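 HEK293 cells grown in DMEM/F-12 with 10% FBS and glutamine, co-transfected (DMRIE-C) with PPARg-Gal4 receptor and Gal4-luciferase reporter DNA. Next day, medium switched to 5% charcoal-treated FBS; after 6 h cells seeded and incubated overnight at 37°C. Compound exposure 24 h at 37°C, 5% CO2; luciferase read by Steady-Glo. Values are the mean of two experiments.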

[3] = biological target: T1, Peroxisome proliferator-activated receptor gamma (Homo sapiens); assay: PPAR gamma mediated aP2 gene induction in pooled human preadipocytes; assay type: functional, cell-based; procedure, shortened: as §1
[4] = system: Mus musculus; assay: Decrease in plasma glucose in db/db mice after 5 days of 30 mg/kg oral administration; assay type: functional
[5] = Half life period in human liver microsome was determined; assay type: ADME; details: liver microsomes
[6] = system: Rattus norvegicus; assay: Area under curve (AUC0-24 h) after administration (30 mg/kg) in rat; assay type: ADME, organism-based; parameters: dose 30 mg/kg, time < 24 hr; details: in vivo
[7] = Half life period after administration (30 mg/kg) in rat; assay type: ADME, organism-based; details: in vivo
[8] = system: Rattus norvegicus; assay: Oral bioavailability after administration (30 mg/kg) in rat; good; assay type: ADME, organism-based; details: in vivo
[9] = Half life period in human hepatic S9 fraction was determined; assay type: ADME, subcellular; details: liver S9 fraction

Activity [1] [µM] | Activity [2] [µM] | Structure (SMILES) | further results
> 10 | > 5 | O=C(O)Cc1ccccc1OCCC1Oc2cc3ccccc3cc2N(Cc2ccc(Cl)cc2)C1=O (stereo not drawn) | 
6 | 1.8 | COc1ccc2c(c1)N(Cc1ccc(Cl)cc1)C(=O)C(CCOc1ccccc1CC(=O)O)O2 (stereo not drawn) | 
1.3 | 0.59 | O=C(O)Cc1ccccc1OCCC1Oc2ccccc2N(Cc2ccc(F)c(F)c2)C1=O (stereo not drawn) | 
> 10 | > 5 | O=C(O)Cc1ccccc1OCCC1Oc2cc(F)ccc2N(Cc2ccc(Cl)cc2)C1=O (stereo not drawn) | 
> 10 | > 5 | O=C(O)Cc1ccccc1OCCC1Oc2ccc(C(=O)O)cc2N(Cc2ccc(Cl)cc2)C1=O (stereo not drawn) | 
4.2 | 2.1 | Cc1ccc2c(c1)OC(CCOc1ccccc1CC(=O)O)C(=O)N2Cc1ccc(Cl)cc1 (stereo not drawn) | 
6.2 | 1.8 | CC(=O)c1ccc2c(c1)OC(CCOc1ccccc1CC(=O)O)C(=O)N2Cc1ccc(Cl)cc1 (stereo not drawn) | 
> 10 | > 5 | O=C(O)CCc1ccccc1OCCC1Oc2ccccc2N(Cc2ccc(Cl)cc2)C1=O (stereo not drawn) | 
2.1 | 1.3 | O=C(O)Cc1ccccc1OCCC1Oc2ccccc2N(Cc2ccc(Cl)cc2)C1=O (stereo not drawn) | Glucose level [4]: 27%; half-life [5]: > 0.833 h; AUC [6]: 308 µM·h; half-life [7]: 20 h; F [8]: Active; half-life [9]: > 0.833 h
2.6 | 0.96 | O=C(O)Cc1ccccc1OCCC1Oc2ccccc2N(Cc2ccc(Cl)c(Cl)c2)C1=O (stereo not drawn) | 
5 | 2 | Cc1ccc(CN2C(=O)C(CCOc3ccccc3CC(=O)O)Oc3ccccc32)cc1 (stereo not drawn) | 

More lines, now with the values behind:

Structure (SMILES) | Activity [1] [µM] | Activity [2] [µM] | further results
O=C(O)CCc1cccc(OCCC2Oc3ccccc3N(Cc3cccc(Cl)c3)C2=O)c1 (stereo not drawn) |  |  | Fold induction [3]: 5.6
O=C(O)Cc1ccccc1OCCC1Oc2ccccc2N(Cc2cccc(Cl)c2)C1=O (stereo not drawn) | 2.4 | 1.9 | Fold induction [3]: 6.2
COc1ccc(CN2C(=O)C(CCOc3ccccc3CC(=O)O)Oc3ccccc32)cc1 (stereo not drawn) | 5.4 | 0.52 | 
O=C(O)Cc1ccccc1OCCC1Oc2ccccc2N(c2ccc(Cl)c(Cl)c2)C1=O (stereo not drawn) | 5.9 | 0.57 | 
O=C(O)Cc1ccccc1OCCC1Oc2ccccc2N(Cc2ccccc2)C1=O (stereo not drawn) | 4.6 | > 5 | 
CN(CCOc1ccc(CC2SC(=O)NC2=O)cc1)c1ccccn1 (stereo not drawn) | 0.12 |  | 
O=C(O)Cc1ccc(OCCC2Oc3ccccc3N(Cc3cccc(Cl)c3)C2=O)cc1 (stereo not drawn) |  |  | Fold induction [3]: 3.2
O=C(O)Cc1ccccc1OCCC1Oc2ccccc2N(Cc2ccc3c(c2)OCO3)C1=O (stereo not drawn) | 4.4 | 1.1 | 
O=C(O)Cc1ccccc1OCCC1CN(Cc2ccc(Cl)c(Cl)c2)c2ccccc2O1 (stereo not drawn) | > 10 | > 5 | 
O=C(O)c1ccccc1OCCC1Oc2ccccc2N(Cc2ccc(Cl)cc2)C1=O (stereo not drawn) | > 10 | > 5 | 
O=C(O)Cc1ccccc1OCCC1Oc2ccccc2N(Cc2ccc(F)cc2)C1=O (stereo not drawn) | 3.2 | 1.1 | 
O=C(O)Cc1cccc(OCCC2Oc3ccccc3N(Cc3cccc(Cl)c3)C2=O)c1 (stereo not drawn) | > 10 | > 5 | Fold induction [3]: 5.5
O=C(O)Cc1ccccc1OCCC1Oc2ccccc2N(Cc2ccc(C(F)(F)F)cc2)C1=O (stereo not drawn) | 0.51 | 0.5 | 
O=C(O)CCc1ccc(OCCC2Oc3ccccc3N(Cc3cccc(Cl)c3)C2=O)cc1 (stereo not drawn) |  |  | Fold induction [3]: 3.6
O=C(O)Cc1ccccc1OCCC1Oc2ccccc2N(CCc2ccc(Cl)c(Cl)c2)C1=O (stereo not drawn) | > 10 | > 5 | 
O=C(O)Cc1cccc(OCCC2Oc3ccccc3N(Cc3ccc(Cl)cc3)C2=O)c1 (stereo not drawn) | > 10 | > 5 | 

— ChEMBL document CHEMBL1136108, “Benzoxazinones as PPARgamma agonists. part 1: SAR of three aromatic regions” (Bioorg Med Chem Lett, 2003)
